Laboratory results taken from ChEMBL document CHEMBL3853327 (J Med Chem, 2016).
pEC50, pIC50: −log10 of the molar value.

Molecular target: not listed separately
Assay: Inhibition of recombinant wild type HIV1 reverse transcriptase using DIG-dUTP/biotin-dUTP/dTTP assessed as suppression of biotin-dUTP incorporation after 1 hr by ELISA
Set-up: species or system Human immunodeficiency virus 1
Details: not given
In short: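 Recombinant WT HIV-1 RT in a Roche colorimetric kit: template plus DIG-dUTP, biotin-dUTP and dTTP, ±inhibitor, 1 h at 37 °C. Product captured on streptavidin plate 1 h at 37 °C, anti-DIG-POD 1 h at 37 °C, ABTS developed at 25 °C, read at OD405. IC50 is the concentration inhibiting biotin-dUTP incorporation by 50%.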

Q: With `Cc1cc(C)c(Oc2nc(NC3CCN(Cc4ccc(F)cc4)CC3)nc3ccsc23)c(C)c1` as the compound, how does the pIC50 read?
A: 5.91

Tested on: Human immunodeficiency virus 1
Assay: Fold resistance, ratio of IC50 for recombinant HIV1 reverse transcriptase K103N/Y181C double mutant to IC50 for wild type HIV1 reverse transcriptase
Details: not given
In short: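 Ratio of mutant to WT IC50. Recombinant WT and K103N/Y181C RT were assayed with a kit: template plus DIG-dUTP, biotin-dUTP and dTTP, with or without inhibitor, 1 h at 37 °C. Product was captured on streptavidin, detected with anti-DIG-POD and ABTS, and read at 405 nm. IC50 is the concentration inhibiting biotin-dUTP incorporation by 50%.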

Q: Which Ratio IC50 does the source give for `Cc1cc(C)c(Oc2nc(NC3CCN(Cc4ccc(F)cc4)CC3)nc3ccsc23)c(C)c1` here?
A: 5.34

Tested on: Human immunodeficiency virus 1
Assay: Antiviral activity against HIV1 3B harboring reverse transcriptase F227L/V106A double mutant infected in human MT4 cells assessed as protection against virus induced cytotoxicity after 5 days by MTT assay
Type: functional, cell-based
Details: Human immunodeficiency virus 1, 3B, MT4, 120 h
In short: (§1)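 MTT cytopathicity assay in MT-4 cells (6 × 10^5 cells/mL). Compounds serially diluted 5-fold in triplicate wells, run in parallel on infected and mock-infected cells. Virus added at 100−300 CCID50 per well. Viability read spectrophotometrically at 540 and 690 nm after 5 days, using the median OD of three wells. EC50 is the concentration giving 50% protection from viral cytopathogenicity.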

Q: With `Cc1cc(C)c(Oc2nc(NC3CCN(Cc4ccc(F)cc4)CC3)nc3ccsc23)c(C)c1` as the compound, how does the pEC50 read?
A: 5.27

Tested on: not listed separately
Assay: Selectivity index, ratio of CC50 for human mock-infected MT4 cells to EC50 for HIV1 3B harboring reverse transcriptase F227L/V106A double mutant infected in human MT4 cells
Type: toxicity, cell-based
Details: MT4 cells (mock-infected for CC50, HIV-1 infected for EC50)
In short: (§2)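 Selectivity index is CC50/EC50. CC50 is the concentration that reduces OD540 of mock-infected MT-4 cells by 50% in the 5-day MTT assay. EC50 is the 50% protection from virus-induced cytopathicity, measured in parallel on infected wells.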

Q: For `Cc1cc(C)c(Oc2nc(NC3CCN(Cc4ccc(F)cc4)CC3)nc3ccsc23)c(C)c1`, which selectivity ratio is on record?
A: 2

Tested on: not listed separately
Assay: Selectivity index, ratio of CC50 for human mock-infected MT4 cells to EC50 for HIV1 3B harboring reverse transcriptase K103N mutant infected in human MT4 cells
Type: toxicity, cell-based
Details: MT4 cells (mock-infected for CC50, HIV-1 infected for EC50)
In short: as §2

Q: With `Cc1cc(C)c(Oc2nc(NC3CCN(Cc4ccc(F)cc4)CC3)nc3ccsc23)c(C)c1` as the compound, how does the selectivity ratio read?
A: 130

Tested on: Human immunodeficiency virus 1
Assay: Antiviral activity against HIV1 3B harboring reverse transcriptase Y188L mutant infected in human MT4 cells assessed as protection against virus induced cytotoxicity after 5 days by MTT assay
Type: functional, cell-based
Details: Human immunodeficiency virus 1, 3B, MT4, 120 h
In short: as §1

Q: With `Cc1cc(C)c(Oc2nc(NC3CCN(Cc4ccc(F)cc4)CC3)nc3ccsc23)c(C)c1` as the compound, how does the pEC50 read?
A: 6.15

Tested on: Human immunodeficiency virus 1
Assay: Antiviral activity against HIV1 3B harboring reverse transcriptase Y181C mutant infected in human MT4 cells assessed as protection against virus induced cytotoxicity after 5 days by MTT assay
Type: functional, cell-based
Details: Human immunodeficiency virus 1, 3B, MT4, 120 h
In short: as §1, with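 “wells.” for “wells. EC50 is the concentration giving 50% protection from viral cytopathogenicity.”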

Q: With `Cc1cc(C)c(Oc2nc(NC3CCN(Cc4ccc(F)cc4)CC3)nc3ccsc23)c(C)c1` as the compound, how does the pEC50 read?
A: 6.74

Tested on: not listed separately
Assay: Antiviral activity against HIV2 ROD harboring reverse transcriptase infected in human MT4 cells assessed as protection against virus induced cytotoxicity after 5 days by MTT assay
Type: functional, cell-based, Human immunodeficiency virus type 2 (ISOLATE ROD)
Details: Human immunodeficiency virus 2, MT4, 120 h
In short: as §1

Q: With `Cc1cc(C)c(Oc2nc(NC3CCN(Cc4ccc(F)cc4)CC3)nc3ccsc23)c(C)c1` as the compound, how does the pEC50 read?
A: < 4.92

Tested on: not listed separately
Assay: Cytotoxicity against human mock-infected MT4 cells assessed as reduction in cell viability after 5 days by MTT assay
Type: toxicity, cell-based
Details: not given
In short: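 Mock-infected MT-4 cells (6 × 10^5 cells/mL at seeding) with serial 5-fold compound dilutions in triplicate wells. Viability read by MTT after 5 days, absorbance at 540 and 690 nm, median OD of three wells. CC50 is the concentration reducing OD540 of mock-infected cells by 50%.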

Q: Which CC50 at 120 h does the source give for `Cc1cc(C)c(Oc2nc(NC3CCN(Cc4ccc(F)cc4)CC3)nc3ccsc23)c(C)c1` here?
A: 11.9 µM

Molecular target: Human immunodeficiency virus type 1 reverse transcriptase (Human immunodeficiency virus 1, UniProt Q72547, K103N/Y181C)
Assay: Inhibition of recombinant HIV1 reverse transcriptase K103N/Y181C double mutant using DIG-dUTP/biotin-dUTP/dTTP assessed as suppression of biotin-dUTP incorporation after 1 hr by ELISA
Details: not given

Q: With `Cc1cc(C)c(Oc2nc(NC3CCN(Cc4ccc(F)cc4)CC3)nc3ccsc23)c(C)c1` as the compound, how does the pIC50 read?
A: 5.18

Tested on: Human immunodeficiency virus 1
Assay: Antiviral activity against HIV1 3B harboring reverse transcriptase L100I mutant infected in human MT4 cells assessed as protection against virus induced cytotoxicity after 5 days by MTT assay
Type: functional, cell-based
Details: Human immunodeficiency virus 1, 3B, MT4, 120 h
In short: as §1

Q: With `Cc1cc(C)c(Oc2nc(NC3CCN(Cc4ccc(F)cc4)CC3)nc3ccsc23)c(C)c1` as the compound, how does the pEC50 read?
A: 5.92

Tested on: not listed separately
Assay: Selectivity index, ratio of CC50 for human mock-infected MT4 cells to EC50 for HIV1 RES056 harboring reverse transcriptase K103N/Y181C double mutant infected in human MT4 cells
Type: toxicity, cell-based
Details: MT4 cells (mock-infected for CC50, HIV-1 infected for EC50)
In short: as §2

Q: With `Cc1cc(C)c(Oc2nc(NC3CCN(Cc4ccc(F)cc4)CC3)nc3ccsc23)c(C)c1` as the compound, how does the selectivity ratio read?
A: 2

Tested on: not listed separately
Assay: Selectivity index, ratio of CC50 for human mock-infected MT4 cells to EC50 for HIV1 3B harboring reverse transcriptase Y181C mutant infected in human MT4 cells
Type: toxicity, cell-based
Details: MT4 cells (mock-infected for CC50, HIV-1 infected for EC50)
In short: as §2

Q: With `Cc1cc(C)c(Oc2nc(NC3CCN(Cc4ccc(F)cc4)CC3)nc3ccsc23)c(C)c1` as the compound, how does the selectivity ratio read?
A: 66

Tested on: Human immunodeficiency virus 1
Assay: Antiviral activity against wild type HIV1 3B harboring reverse transcriptase infected in human MT4 cells assessed as protection against virus induced cytotoxicity after 5 days by MTT assay
Type: functional, cell-based
Details: Human immunodeficiency virus 1, 3B, MT4, 120 h
In short: as §1, with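 “wells.” for “wells. EC50 is the concentration giving 50% protection from viral cytopathogenicity.”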

Q: With `Cc1cc(C)c(Oc2nc(NC3CCN(Cc4ccc(F)cc4)CC3)nc3ccsc23)c(C)c1` as the compound, how does the pEC50 read?
A: 7.59

Tested on: not listed separately
Assay: Selectivity index, ratio of CC50 for human mock-infected MT4 cells to EC50 for HIV1 3B harboring reverse transcriptase L100I mutant infected in human MT4 cells
Type: toxicity, cell-based
Details: MT4 cells (mock-infected for CC50, HIV-1 infected for EC50)
In short: as §2

Q: For `Cc1cc(C)c(Oc2nc(NC3CCN(Cc4ccc(F)cc4)CC3)nc3ccsc23)c(C)c1`, which selectivity ratio is on record?
A: 10

Tested on: not listed separately
Assay: Selectivity index, ratio of CC50 for human mock-infected MT4 cells to EC50 for HIV1 3B harboring reverse transcriptase E138K mutant infected in human MT4 cells
Type: toxicity, cell-based
Details: MT4 cells (mock-infected for CC50, HIV-1 infected for EC50)
In short: as §2

Q: Which selectivity ratio does the source give for `Cc1cc(C)c(Oc2nc(NC3CCN(Cc4ccc(F)cc4)CC3)nc3ccsc23)c(C)c1` here?
A: 72

Tested on: not listed separately
Assay: Selectivity index, ratio of CC50 for human mock-infected MT4 cells to EC50 for HIV1 3B harboring reverse transcriptase Y188L mutant infected in human MT4 cells
Type: toxicity, cell-based
Details: MT4 cells (mock-infected for CC50, HIV-1 infected for EC50)
In short: as §2

Q: For `Cc1cc(C)c(Oc2nc(NC3CCN(Cc4ccc(F)cc4)CC3)nc3ccsc23)c(C)c1`, which selectivity ratio is on record?
A: 17

Tested on: Human immunodeficiency virus 1
Assay: Antiviral activity against HIV1 3B harboring reverse transcriptase K103N mutant infected in human MT4 cells assessed as protection against virus induced cytotoxicity after 5 days by MTT assay
Type: functional, cell-based
Details: Human immunodeficiency virus 1, 3B, MT4, 120 h
In short: as §1

Q: With `Cc1cc(C)c(Oc2nc(NC3CCN(Cc4ccc(F)cc4)CC3)nc3ccsc23)c(C)c1` as the compound, how does the pEC50 read?
A: 7.04

Tested on: not listed separately
Assay: Selectivity index, ratio of CC50 for human mock-infected MT4 cells to EC50 for wild type HIV1 3B harboring reverse transcriptase infected in human MT4 cells
Type: toxicity, cell-based
Details: MT4 cells (mock-infected for CC50, HIV-1 infected for EC50)
In short: as §2

Q: For `Cc1cc(C)c(Oc2nc(NC3CCN(Cc4ccc(F)cc4)CC3)nc3ccsc23)c(C)c1`, which selectivity ratio is on record?
A: 465

Tested on: Human immunodeficiency virus 1
Assay: Antiviral activity against HIV1 3B harboring reverse transcriptase E138K mutant infected in human MT4 cells assessed as protection against virus induced cytotoxicity after 5 days by MTT assay
Type: functional, cell-based
Details: Human immunodeficiency virus 1, 3B, MT4, 120 h
In short: as §1

Q: With `Cc1cc(C)c(Oc2nc(NC3CCN(Cc4ccc(F)cc4)CC3)nc3ccsc23)c(C)c1` as the compound, how does the pEC50 read?
A: 6.78
